Reference: publication PMC9199876 (Clinical and Translational Science, 2022)
Values joined by “and” are separate entries in the source; they are usually repeats but may differ in a detail not shown here. Equal entries are not always repeated. Where two headings read alike, the source gives them in different places.

How the values were obtained:
[1] = test system: MATE1; details: at a clinically relevant dose; cited from earlier work
[2] = test system: MATE2-K; details: in vitro; cited from earlier work
[3] = test system: OAT1; details: at a clinically relevant dose; cited from earlier work
[4] = test system: BCRP; details: at a clinically relevant dose; cited from earlier work
[5] = test system: MATE1; details: in vitro; cited from earlier work
[6] = oral administration, dogs; cited from earlier work
[7] = test system: CYP2B6; details: in vitro, clinically relevant dose (0.06 μM); cited from earlier work
[8] = test system: CYP2C8; details: in vitro, clinically relevant dose (0.06 μM); cited from earlier work
[9] = test system: breast cancer resistance protein (BCRP); details: in vitro; cited from earlier work
[10] = phase II, 51 patients with idiopathic or diabetic gastroparesis; cited from earlier work
[11] = Phase I two-way crossover study: plasma pharmacokinetics of trazpiroben and M23; format: in vivo, humans (healthy adults); details: for AUC∞, geometric mean (mean CV%) / C max, geometric mean (geometric CV%) / T max, median (min, max) / t 1/2z, mean (SD): plasma trazpiroben; for AUC∞, geometric mean (mean CV%): n = 12
How it was run: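 Open-label crossover in healthy adults fasted ≥10 h: a single oral 25 mg capsule, alone or right after a 30-min i.v. infusion of 600 mg rifampin, with ≥7-day washout. Parent and metabolite were measured by LC-MS/MS (range 0.1–50.0 ng/ml; BLOQ set to zero). Noncompartmental analysis used actual sampling times.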

[12] = test system: bile salt export pump; details: at a clinically relevant dose; cited from earlier work
[13] = test system: OCT2; details: in vitro; cited from earlier work
[14] = test system: OAT1; details: in vitro; cited from earlier work
[15] = test system: MATE2-K; details: at a clinically relevant dose; cited from earlier work
[16] = oral administration, rats; cited from earlier work
[17] = test system: OAT3; details: at a clinically relevant dose; cited from earlier work
[18] = test system: CYP2D6; details: in vitro, clinically relevant dose (0.06 μM); cited from earlier work
[19] = single and multiple doses, healthy men and women; cited from earlier work
[20] = cited from earlier work
[21] = test system: CYP1A2; details: in vitro, clinically relevant dose (0.06 μM); cited from earlier work
[22] = healthy Japanese individuals; cited from earlier work
[23] = test system: OATP1B1/1B3; details: in vitro; cited from earlier work
[24] = ref data on file, cited from earlier work
[25] = test system: OAT3; details: in vitro; cited from earlier work
[26] = preclinical; cited from earlier work
[27] = test system: CYP3A4; details: in vitro; cited from earlier work
[28] = test system: CYP isoforms; details: in vitro, clinically relevant dose (0.06 μM); cited from earlier work
[29] = test system: OATP1B1/1B3; assay: Clinical DDI: effect of single-dose i.v. rifampin; format: in vivo, humans (healthy adults); details: plasma trazpiroben; trazpiroben with rifampin relative to trazpiroben alone
How it was run: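 Healthy fasted adults (n = 12) in a two-way crossover: an oral 25 mg capsule of test compound alone, or given immediately after 600 mg rifampin i.v. over 30 min. Washout was ≥7 days. Plasma parent and metabolite were assayed by validated LC-MS/MS and analysed noncompartmentally. The ANOVA on log-transformed AUC∞ and Cmax gave the LSM difference (B – A), which was exponentiated to give GMRs with 90% CIs.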

[30] = test system: cytosolic NADPH-dependent reductases; details: in vitro; cited from earlier work
[31] = test system: p-glycoprotein (P-gp); details: in vitro; cited from earlier work
[32] = Safety and tolerability assessment; format: in vivo, humans (healthy adults); details: for Number of participants with TEAEs / TEAE: Abdominal pain, upper / TEAE: Cough / TEAE: Dermatitis contact / TEAE: Gastrointestinal disorders / TEAE: Headache / TEAE: Nasal congestion / TEAE: Nervous system disorders / TEAE: Respiratory, thoracic, and mediastinal disorders / TEAE: Sensory disturbance / TEAE: Sinus congestion / TEAE: Skin and subcutaneous tissue disorders / TEAE: Sneezing: n = 12
How it was run: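 Twelve healthy adults received a single oral 25 mg dose with and without i.v. rifampin 600 mg in crossover. TEAEs were monitored throughout. Vital signs and triplicate 12-lead ECGs were taken at screening (day −28 to −2), predose, and 1, 2, 4, 8 and 48 h post dose in each period. Serum chemistry, hematology and urinalysis were also run. Follow-up included a full physical exam, vital signs and ECG.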

[33] = test system: CYP3A; details: in vitro, clinically relevant dose (0.06 μM); cited from earlier work
[34] = test system: OCT2; details: at a clinically relevant dose; cited from earlier work
[35] = test system: CYP2C8; details: in vitro; cited from earlier work
[36] = test system: CYP2C9; details: in vitro, clinically relevant dose (0.06 μM); cited from earlier work
[37] = test system: CYP2C19; details: in vitro, clinically relevant dose (0.06 μM); cited from earlier work
[38] = test system: CYP3A4; details: phase I DDI studies; cited from earlier work
[39] = test system: OATP1B1/1B3; details: at a clinically relevant dose; cited from earlier work
[40] = trazpiroben 25 mg + rifampin 600 mg i.v.
[41] = fasted rats, oral radiolabeled trazpiroben, after 24 h
[42] = trazpiroben 25 mg + rifampin 600 mg

O=C(O)c1cccc(CN2CN(C3CCCCC3)C3(CCN(CCCC(=O)c4ccccc4)CC3)C2=O)c1 [trazpiroben, Trazpiroben]
inhibitor of MATE1 [1]: not an inhibitor | substrate of MATE2-K [2]: not a substrate | inhibitor of OAT1 [3]: not an inhibitor | inhibitor of BCRP [4]: not an inhibitor | substrate of MATE1 [5]: not a substrate | absolute bioavailability [6]: ~ 20% | inhibition of CYP2B6 [7]: does not inhibit | inhibition of CYP2C8 [8]: does not inhibit | substrate of BCRP [9]: not a substrate | safety signals [10]: did not identify any safety signals | participants with detectable levels of plasma trazpiroben ([11]; 0.5 h, co-administered with rifampin): all participants | participants with detectable levels of plasma trazpiroben ([11]; 0.5 h after trazpiroben alone): 92% | participants with detectable levels of plasma trazpiroben ([11]; 12 h after trazpiroben alone): 92% | participants with detectable levels of plasma trazpiroben ([11]; 16 h after trazpiroben alone): 42% | participants with detectable levels of plasma trazpiroben ([11]; 16 h post dose, trazpiroben + rifampin): 83% | AUC∞, geometric mean (mean CV%) ([11]; single oral trazpiroben 25 mg alone): 32.7 ng*h/ml and 32.68 (23.9) ng*h/ml | C max, geometric mean (geometric CV%) [11, 40]: 89.62 (68.6) ng/ml | T max, median (min, max) [11, 40]: 1.002 (0.49, 2.00) h | t 1/2z, mean (SD) [11, 40]: 2.028 ± 0.3449 h | C max, geometric mean (geometric CV%) ([11]; trazpiroben 25 mg alone): 14.37 (38.7) ng/ml | T max, median (min, max) ([11]; trazpiroben 25 mg alone): 1.037 (0.50, 2.00) h | t 1/2z, mean (SD) ([11]; trazpiroben 25 mg alone): 4.229 ± 3.7897 h | AUC∞, geometric mean (mean CV%) ([11]; trazpiroben 25 mg oral + rifampin 600 mg i.v.): 168.5 (49.9) ng*h/ml | CL/F, geometric mean (geometric CV%) [11, 40]: 148.4 (49.9) L/h | V z/F, geometric mean (geometric CV%) [11, 40]: 428.1 (49.9) L | CL/F, geometric mean (geometric CV%) ([11]; trazpiroben 25 mg alone): 765.1 (23.9) L/h | V z/F, geometric mean (geometric CV%) ([11]; trazpiroben 25 mg alone): 3469 (70.7) L | inhibitor of bile salt export pump [12]: not an inhibitor | substrate of OCT2 [13]: not a substrate | substrate of OAT1 [14]: not a substrate | inhibitor of MATE2-K [15]: not an inhibitor | absolute bioavailability [16]: ~ 20% | inhibitor of OAT3 [17]: not an inhibitor | inhibition of CYP2D6 [18]: does not inhibit | tolerability [19]: well‐tolerated | accumulation index ([20]; 50 mg twice daily for 5 days): 1.9 | accumulation index ([20]; 100 mg twice daily for 5 days): 1.4 | time to maximum concentration [T max] ([20]; AT-01C study, healthy men and women): ~ 1.1 h | mean half-life ([20]; AT-01C study): 4 h | mean apparent oral clearance ([20]; across single-dose groups of 25–300 mg): 600 to 800 L/h | inhibition of CYP1A2 [21]: does not inhibit | tolerability [22]: well‐tolerated | substrate of OATP1B1/1B3 [23]: substrate | dosed radioactivity excreted in bile ([24]; bile duct cannulated rats): ~ 86% | dosed radioactivity excreted in feces ([24]; bile duct cannulated rats): 11% | dosed radioactivity excreted in urine ([24]; bile duct cannulated rats): 5% | dosed radioactivity excreted in feces [24, 41]: ~ 94% | dosed radioactivity excreted in urine [24, 41]: 6% | substrate of OAT3 [25]: not a substrate | accumulation after repeated doses [26]: minor accumulation | increase of plasma concentrations with dose [26]: dose‐proportional manner | share of metabolism via CYP3A4 [27]: 25.8% | induction of CYP isoforms [28]: does not induce | AUC∞ geometric mean ratio (90% CI) [29]: 5.16 (4.25–6.25) fold | C max geometric mean ratio (90% CI) [29]: 6.24 (4.62–8.42) fold | share of metabolism via non-CYP cytosolic NADPH-dependent reductases (to M23) [30]: 56.7% | substrate of p-glycoprotein (P-gp) [31]: substrate | serum chemistry, hematology, urinalysis, vital signs, and ECG results ([32]; all participants, throughout the study): remained within normal limits | AE relating to QT prolongation ([32]; current study): no clinically relevant AE relating to QT prolongation | Number of participants with TEAEs ([32]; overall (both treatments)): 6 (50) n (%) | TEAE: Abdominal pain, upper ([32]; overall (both treatments)): 1 (8) n (%) | TEAE: Cough ([32]; overall (both treatments)): 1 (8) n (%) | TEAE: Dermatitis contact ([32]; overall (both treatments)): 1 (8) n (%) | TEAE: Gastrointestinal disorders ([32]; overall (both treatments)): 1 (8) n (%) | TEAE: Headache ([32]; overall (both treatments)): 2 (17) n (%) | TEAE: Nasal congestion ([32]; overall (both treatments)): 1 (8) n (%) | TEAE: Nervous system disorders ([32]; overall (both treatments)): 3 (25) n (%) | TEAE: Respiratory, thoracic, and mediastinal disorders ([32]; overall (both treatments)): 2 (17) n (%) | TEAE: Sensory disturbance ([32]; overall (both treatments)): 1 (8) n (%) | TEAE: Sinus congestion ([32]; overall (both treatments)): 1 (8) n (%) | TEAE: Skin and subcutaneous tissue disorders ([32]; overall (both treatments)): 1 (8) n (%) | TEAE: Sneezing ([32]; overall (both treatments)): 1 (8) n (%) | tolerability ([32]; single agent or in combination with rifampin, healthy participants): well‐tolerated | Number of participants with TEAEs [32, 42]: 2 (17) n (%) | TEAE: Abdominal pain, upper [32, 42]: 0 (0) n (%) | TEAE: Cough [32, 42]: 1 (8) n (%) | TEAE: Dermatitis contact [32, 42]: 0 (0) n (%) | TEAE: Gastrointestinal disorders [32, 42]: 0 (0) n (%) | TEAE: Headache [32, 42]: 1 (8) n (%) | TEAE: Nasal congestion [32, 42]: 1 (8) n (%) | TEAE: Nervous system disorders [32, 42]: 1 (8) n (%) | TEAE: Respiratory, thoracic, and mediastinal disorders [32, 42]: 1 (8) n (%) | TEAE: Sensory disturbance [32, 42]: 0 (0) n (%) | TEAE: Sinus congestion [32, 42]: 0 (0) n (%) | TEAE: Skin and subcutaneous tissue disorders [32, 42]: 0 (0) n (%) | TEAE: Sneezing [32, 42]: 0 (0) n (%) | Number of participants with TEAEs ([32]; trazpiroben 25 mg alone): 6 (50) n (%) | TEAE: Abdominal pain, upper ([32]; trazpiroben 25 mg alone): 1 (8) n (%) | TEAE: Cough ([32]; trazpiroben 25 mg alone): 0 (0) n (%) | TEAE: Dermatitis contact ([32]; trazpiroben 25 mg alone): 1 (8) n (%) | TEAE: Gastrointestinal disorders ([32]; trazpiroben 25 mg alone): 1 (8) n (%) | TEAE: Headache ([32]; trazpiroben 25 mg alone): 2 (17) n (%) | TEAE: Nasal congestion ([32]; trazpiroben 25 mg alone): 0 (0) n (%) | TEAE: Nervous system disorders ([32]; trazpiroben 25 mg alone): 3 (25) n (%) | TEAE: Respiratory, thoracic, and mediastinal disorders ([32]; trazpiroben 25 mg alone): 1 (8) n (%) | TEAE: Sensory disturbance ([32]; trazpiroben 25 mg alone): 1 (8) n (%) | TEAE: Sinus congestion ([32]; trazpiroben 25 mg alone): 1 (8) n (%) | TEAE: Skin and subcutaneous tissue disorders ([32]; trazpiroben 25 mg alone): 1 (8) n (%) | TEAE: Sneezing ([32]; trazpiroben 25 mg alone): 1 (8) n (%) | participants reporting contact dermatitis ([32]; trazpiroben alone): 8% | participants reporting headache ([32]; trazpiroben alone): 17% | participants reporting sensory disturbance ([32]; trazpiroben alone): 8% | participants reporting sinus congestion ([32]; trazpiroben alone): 8% | participants reporting upper abdominal pain ([32]; trazpiroben alone): 8% | severity of TEAEs ([32]; whole study): mild | number of TEAEs recorded ([32]; whole study, 12 participants): 10 | deaths, serious AEs, discontinuations due to an AE ([32]; whole study, trazpiroben alone and with rifampin): no deaths, serious AEs, or discontinuations due to an AE | inhibition of CYP3A [33]: does not inhibit | inhibitor of OCT2 [34]: not an inhibitor | share of metabolism via CYP2C8 [35]: 11.8% | inhibition of CYP2C9 [36]: does not inhibit | inhibition of CYP2C19 [37]: does not inhibit | sensitivity to CYP3A4 inhibition [38]: relatively insensitive | inhibitor of OATP1B1/1B3 [39]: not an inhibitor
